The whole screen tested about 24,000 compounds, of which fewer than 10 were called active. Cut-off read from the data, not from the text of the source: active = caspase activation above about 5.9%; inconclusive = no clear call, values can overlap the other calls; inactive = below about 2.2%. The list is a sample of the results.
Assay: A1 inhibitors via caspase activation, primary screen, cell-based, luminescence, HTS, two replicates (AID 2465)
Conditions: MEF A1-2A-BIM cells, caspase-Glo luminescence, 3 h; stronger effect = higher value; percent of clofoctol response, DMSO zero; concentration not given here
Outline: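 System: mouse embryonic fibroblasts co-expressing A1 and BIM (A1-2A-BIM), primed for A1 dependence; amount: 2500 cells/well; doses: 50 nL pinned compound; schedule: cells settled overnight, compound exposure 3 h at 37 °C, 5% CO2; detection: Caspase-Glo 3/7 luminescence, 1 h at room temperature; read-out: Caspase-3/7 activation, seen as rise in luminescence signal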

Caspase activation, inactive:
Cc1noc(C)c1S(=O)(=O)N(C)C[C@@H]1OCCCC[C@H](C)Oc2ccc(NC(=O)NC3CCCCC3)cc2C(=O)N([C@@H](C)CO)C[C@H]1C 2.87%
COc1cc(O)cc(OC)c1/C=N/NC(=O)c1ccccc1O -0.325%
C[C@@H]1CCCCO[C@@H](CN(C)C(=O)Nc2cccc3ccccc23)[C@H](C)CN([C@@H](C)CO)C(=O)c2cc(NS(=O)(=O)c3ccccc3)ccc2O1 0.255%
COc1ccc(S(=O)(=O)Nc2ccc3c(c2)C(=O)N([C@@H](C)CO)C[C@H](C)[C@@H](CN(C)C(=O)Nc2ccc4c(c2)OCO4)OCCCC[C@@H](C)O3)cc1 0.557%
C[C@H]1CCCCO[C@@H](CN(C)Cc2ccc3c(c2)OCO3)[C@@H](C)CN([C@@H](C)CO)C(=O)c2cc(NC(=O)c3ccccc3)ccc2O1 -0.254%
C[C@@H]1CN([C@@H](C)CO)C(=O)c2cc(NC(=O)Nc3ccccc3)ccc2O[C@H]1CN(C)S(=O)(=O)c1ccccc1 -0.0866%
C[C@@H]1CCCCO[C@H](CN(C)C(=O)Nc2cccc3ccccc23)[C@H](C)CN([C@@H](C)CO)C(=O)c2cc(NC(=O)CCCN(C)C)ccc2O1 -0.756%
COc1ccc(CN(C)C[C@@H]2OCCCC[C@H](C)Oc3ccc(NS(=O)(=O)c4ccc(F)cc4)cc3C(=O)N([C@@H](C)CO)C[C@@H]2C)cc1 0.494%
O=C(NO)c1cccc(C(=O)N/N=C/c2c[nH]c3ccccc23)c1 -1.04%
C[C@@H]1CN([C@@H](C)CO)C(=O)CCCn2nncc2CO[C@@H]1CN(C)S(=O)(=O)c1ccc(-c2ccccc2)cc1 -0.179%
Cc1ccc(S(=O)(=O)Nc2ccc3c(c2)C(=O)N([C@H](C)CO)C[C@H](C)[C@H](CN(C)C(=O)Nc2ccc4c(c2)OCO4)OCCCC[C@@H](C)O3)cc1 -0.5%
C[C@@H]1CCCCO[C@@H](CN(C)Cc2ccccc2)[C@H](C)CN([C@H](C)CO)C(=O)c2cc(NC(=O)Nc3cccc4ccccc34)ccc2O1 1.29%
C[C@@H]1CCCCO[C@@H](CN(C)CC2CCCCC2)[C@H](C)CN([C@H](C)CO)C(=O)c2cc(NC(=O)C3CCCCC3)ccc2O1 0.00789%
CC(C)NC(=O)Nc1ccc2c(c1)C(=O)N([C@H](C)CO)C[C@H](C)[C@@H](CN(C)Cc1ccc3c(c1)OCO3)OCCCC[C@H](C)O2 -0.756%
CNC[C@H]1OCCCC[C@@H](C)Oc2ccc(NS(C)(=O)=O)cc2C(=O)N([C@@H](C)CO)C[C@H]1C -0.624%
COc1ccc(S(=O)(=O)Nc2ccc3c(c2)C(=O)N([C@H](C)CO)C[C@@H](C)[C@H](CN(C)C(=O)c2ccncc2)OCCCC[C@@H](C)O3)cc1 0.262%
C[C@H]1CN([C@@H](C)CO)C(=O)CCCn2cc(nn2)CO[C@@H]1CN(C)S(=O)(=O)c1ccccc1C#N 0.483%
C[C@H]1CN([C@@H](C)CO)C(=O)Cc2cc(NC(=O)CCCCCC(=O)Nc3ccccc3N)ccc2O[C@@H]1CN(C)Cc1ccncc1 -0.722%
CC(C)NC(=O)Nc1ccc2c(c1)C(=O)N([C@@H](C)CO)C[C@@H](C)[C@H](CN(C)Cc1ccc(Cl)c(Cl)c1)OCCCC[C@H](C)O2 -1.26%
COc1ccc(NC(=O)N(C)C[C@H]2OCCCC[C@H](C)Oc3ccc(NC(=O)NC4CCCCC4)cc3C(=O)N([C@@H](C)CO)C[C@@H]2C)cc1 -0.198%
C[C@@H]1CN([C@H](C)CO)C(=O)c2cc(NC(=O)Cn3cnnn3)ccc2O[C@@H]1CN(C)C(=O)Nc1ccc2c(c1)OCO2 -0.00909%
C[C@H](CO)N1C[C@H](C)[C@@H](CN(C)CC2CC2)OCCCC[C@H](C)Oc2ccc(NC(=O)Cc3ccccc3)cc2C1=O 0.105%
CCCN(C)C[C@@H]1OCCCC[C@@H](C)Oc2ccc(NC(=O)Nc3ccc(C(F)(F)F)cc3)cc2C(=O)N([C@H](C)CO)C[C@H]1C 1.62%
C[C@H](CO)N1C[C@H](C)[C@@H](CN(C)Cc2ccncc2)Oc2ccc(NS(=O)(=O)c3ccc(Cl)cc3)cc2CC1=O -1.19%

Source: PubChem BioAssay AID2465 (Broad Institute, 2010)
